Results: the RNAGym collection of RNA variant scans (doi:10.1101/gad.245936.114)
Fewer inactive variants are shown than the library holds.

B1: tRNA (parent)
chain: CUCUCGGUAGCCAAGUUGGUUUAAGGCGCAAGACUUUAAUUUAUCACUACGAAAUCUUGAGAUCGGGCGUUCGACUCGCCCCCGGGAGAUUUUUUCCUCGAGCAA

Variants of: B1
Test: nonsense suppression (GFP-seq) (ratio to wild type); higher = more function; SUP4oc tRNA, yeast GFP reporter sort-seq
Procedure, shortened: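 Raffinose/galactose medium with 80 mg/L adenine was used to grow yeast carrying genome-integrated tRNA variants (~3% random-mutation library), RFP, and a galactose-driven GFP ochre reporter. Cells went into GFP/RFP bins, which were Illumina-sequenced, and variants with ≥100 reads and ≥30 cells were scored. Nonsense suppression (GFPSEQ) is the per-bin median GFP/RFP weighted by estimated cell share and expressed relative to the unmutated parent tRNA.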

Question: Which nonsense suppression does the source give for CUCUCGGUAGCCAAGUUGGUUCAAGGCGCAAGACUUUAAUUUAUCACUACGAAAUCUUGAGAUCGGGCGUUCGACUCGCCCCCGGGGGAUUUUUUCCUCGAGCAA [U22C A87G] here?
Answer: 0.724

Question: Which nonsense suppression does the source give for CUCUCGGUAGCCAAGUUGGUUCAAGGCGCAAGACUUUAAUUUAUCACUACGAAAUCUUGCAAUCGGGCGUUCGACUCGCCCCCGGGAGAUUUUUUCCUCGAGCAA [U22C A60C G61A] here?
Answer: 0.176

Question: For CUCUCGGUAGCCAAGUUGGUUCAAGGCGCAAGACUUUAAUUUAUCACUACGAAAUCUUGAGAUCGGGCGUUCGACUCGCCCCCGGGAGAUUUUUUCCUCGAGCAA [U22C], which nonsense suppression is on record?
Answer: 1

Question: With CUCUCGGUAGCCAAGUUGGUUAAAGGCGCAAGACUUUAAUUUAUCACUACGAAAUCUUGAGAUCGGGCGUUCGACUCACCCCCGGGAGAUUUUUUCCUCGAGCAA [U22A G78A] as the variant, how does the nonsense suppression read?
Answer: 0.283

Question: With CUCUCGGUAGCCAAGUUGGUUCAAGGCGCAAGACUUUAAUUUAUCACUACGAAAUUUUGAGAUCGGGCGUUCGACUCGCCCCCGGGAGAUUUUUUCCUCGAGCAA [U22C C56U] as the variant, how does the nonsense suppression read?
Answer: 0.0509

Question: With CUCUCGGUAGCCAAGUUGGUUCAAGGCGCCAUACUUUAAUUUAUCACUACGAAAUCUUGAGAUCGGGCGUUCGACUCGCCCGCGGGAGAUUUUUUCCUCGAGCAA [U22C A30C G32U C82G] as the variant, how does the nonsense suppression read?
Answer: ≤ 0.026

Question: With CUCUCGGUAGCCAAGUUGGUUCAAGGCGCAAGAGUUUAAUUUAUCACUACGAAAUCUUGAGAUCGGGCGUUCGACUCGCCCCCGGGAAAUUUUUUCCUCGAGCAA [U22C C34G G88A] as the variant, how does the nonsense suppression read?
Answer: ≤ 0.026

Question: For CUCUCGGUAGCCAAGUUGGUUCAAGGCGCAGGACUUUAAUUUAUCACUACGAAAUCUUGAGAUCGGGCGUUCGCCUCGCCCCCGGGAGAUUUUUUCCUCGAGCAA [U22C A31G A74C], which nonsense suppression is on record?
Answer: ≤ 0.026

Question: Which nonsense suppression does the source give for CUCUCGGUAGCCAAGUUGGUUCAAGGCGCAAGUCUUUAAUUUAUCACUACGAAAUCUUGAGAUCGGGCGUUCGACUCGCCCCCGGGAGAUUUUUUCCUCGAGCAA [U22C A33U] here?
Answer: 0.202

Question: Which nonsense suppression does the source give for CUCUCGGUAGCCAAGUUGGUUCAAGGCGCAAGGCUUUAAUUUAUCACUACGAAAUCUUAAGAUCGGGCGUUCGACUCGCCCCCGGGAGAUUUUUUCCUCGAGCAA [U22C A33G G59A] here?
Answer: ≤ 0.026

Question: Which nonsense suppression does the source give for CUCUCGGUAGCCAAGUUGGUUCAAGGCGCAAGACUUUAAUUUAUCACUACGAAAUCUUCAGAUCGGGCGUUCGACUCGCCCCCGGGAGAUUUUUUCCUCGAGCAA [U22C G59C] here?
Answer: ≤ 0.026

Question: For CUCUCGGUAGCCAAGUUGGUUCAAGGCGCAAGACUUUAAUUUAUCACUACGAAAUCUUGAAAUCGGGCGUUCGACUCGUCCCCGGGAGAUUUUUUCCUCGAGCAA [U22C G61A C79U], which nonsense suppression is on record?
Answer: 0.197

Question: For CUCUCGGUAGCCAAGUUGGUUCAAGGCGUAAGACUUUAAUUUAUCACUACGAAAUCUUGAAAUCGGGCGUUCGACUCGCCCCCGGGAGAUUUUUUCCUCGAGCAA [U22C C29U G61A], which nonsense suppression is on record?
Answer: 0.386

Question: With CUCUCGGUAGCCAAGUUGGUUAAAGGCGCAAGACUUUAAUUUAUCACUACGAAAUCUUGAGAUCGGGCGUUCGACUCGCCCCCGGUAGAUUUUUUCCUCGAGCAA [U22A G86U] as the variant, how does the nonsense suppression read?
Answer: 0.033

Question: With CUCUCGGUAGCCAAGUUGGUUAAAGGCGCAAGACUUUAAUUUAUCACUACGAAAUCUUGAGAUCGGGCGUUCAACUCGCCCCCGGGAGAUUUUUUCCUCGAGCAA [U22A G73A] as the variant, how does the nonsense suppression read?
Answer: 0.325

Question: With CUCUCGGUAGCCAAGUUGGUUCACGGCGCAAGACUUUAAUUUAUCACUACGAAAUCUUGAGAUCGGGCGUUCGACUCGCCCCCGGGAGAUUUUUUCCUCGAGCAA [U22C A24C] as the variant, how does the nonsense suppression read?
Answer: 1.01

Question: Which nonsense suppression does the source give for CUCUCGGUAGCCAAGUUGGUUCAAGACGCAAGACUUUAAUUUAUCACUACGAAAUCGUGAGAUCGGGCGUUCGACUCGCCCCCGGGAGAUUUUUUCCUCGAGCAA [U22C G26A U57G] here?
Answer: ≤ 0.026

Question: Which nonsense suppression does the source give for CUCUCGGUAGCCAAGUUGGUUCAAGGCGCAAGACUUUAAUUUAUCACUACGAAUUCUUGAGAUCGGGCGUUCGACUCGCCCCCGGGAGAUUUUUUCCUCGAGCAA [U22C A54U] here?
Answer: 1.05

Question: With CUCUCGGUAGCCAAGUUGGUUCAAGGCGCAAGACUUUAAUUUAUCACUACGAACUCUUGAGAUCGGGCGUUCGACUCGCCCCCGGGAGAUUUUUUCCUCGAGCAA [U22C A54C] as the variant, how does the nonsense suppression read?
Answer: 1.2

Question: Which nonsense suppression does the source give for CUCUCGGUAGCCAAGUUGGUUCAUGGCGUGAGACUUUAAUUUAUCACUACGAAAUCUUGAGAUCGGGCGUUCGACUCGCCCCCGGGAGAUUUUUUCCUCGAGCAA [U22C A24U C29U A30G] here?
Answer: 0.0731

Question: For CUCUCGGUAGCCAAGUUGGUUAAAGGCGCAAGACUUUAAUUUAUCACUACGAAACCUUGAGAUCGGGCGUUCGACUCGCCCCCGGGAGAUUUUUUCCUCGAGCAA [U22A U55C], which nonsense suppression is on record?
Answer: 0.377

Question: Which nonsense suppression does the source give for CUCUCGGUAGCCAAGUUGGUUCAAGGCGCUAGACUUUAAUUUAUCACUACGAAAUCUUGAGAUCGGGCGUUCGACUCGCCCCAGGGAGAUUUUUUCCUCGAGCAA [U22C A30U C83A] here?
Answer: ≤ 0.026

Question: With CUCUCGGUAGCCAAGUUGGUUCAACGCGCAAGACUUUAAUUUAUCACUACGAAAUCUUGAGAUCGGGCGUUCGACUCGCCCCCGGGAGAUUUUUUCCUCGAGCAA [U22C G25C] as the variant, how does the nonsense suppression read?
Answer: 0.0473

Question: With CUCUCGGUAGCCAAGUUGGUUCAAGGCGCAAGACUUUAAUUUAUCACUACGAAAUCUUGAGAUCGGGUGUUCGACUCGCCCCCGGGAGAUUUUUUCCUCGAGCAA [U22C C68U] as the variant, how does the nonsense suppression read?
Answer: 1.16

Question: Which nonsense suppression does the source give for CUCUCGGUAGCCAAGUUGGUUAAAGGCGCAAGACUUUAAUUUAUCACUACGAAAUCUUGAGAUCGGGCGUUCGACACGCCCCCGGGAGAUUUUUUCCUCGAGCAA [U22A U76A] here?
Answer: 0.0747

Question: For CUCUCGGUAGCCAAGUUGGUUAAAGGCGCAAGACUUUAAUUUAUCACUACGAAAUCUUGAGAUCGGGCGUUCGACCCGCCCCCGGGAGAUUUUUUCCUCGAGCAA [U22A U76C], which nonsense suppression is on record?
Answer: 0.967

Question: For CUCUCGGUAGCCAAGUUGGUUCAACGCGCAACACUUUAAUUUAUCACUACGAAAUCUUGAGCUGGGGCGUUCGACUCGCCCCCGGGAGAUUUUUUCCUCGAGCAA [U22C G25C G32C A62C C64G], which nonsense suppression is on record?
Answer: ≤ 0.026
